The values below come from ChEMBL document CHEMBL1151234, “Chemistry of renieramycins. Part 5. Structure elucidation of renieramycin-type derivatives O, Q, R, and S from thai marine sponge Xestospongia species pretreated with potassium cyanide” (J Nat Prod, 2004).

One assay concerns HCT-116. Kind of assay: Cytotoxicity against human HCT116 cells after 4 days. Type of assay: functional, cell-based. Particulars: HCT-116, 96 h. In outline:
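Single-cell suspension of HCT116 cells seeded at 2 × 10^3 cells/well onto serially diluted test compounds, cultured 4 days. Growth read with a cell counting kit. IC50 taken as the concentration giving 50% growth inhibition versus untreated control.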

In the next assay the test system is QG-56. Kind of assay: Cytotoxicity against human QG56 cells after 4 days. Type of assay: functional, cell-based. As to conditions: QG-56, 96 h.

A word on the IC50: it is the concentration at which inhibition is half-maximal.

Regarding `C/C=C(/C)C(=O)OC[C@H]1c2c(c(OC(C)=O)c(C)c(OC)c2OC(C)=O)C[C@H]2[C@H]3c4c(c(OC(C)=O)c(C)c(OC)c4OC(C)=O)C[C@@H]([C@H](C#N)N12)N3C`, the IC50 with HCT-116 came out at 0.003 µM; in the assay with QG-56, 0.0079 µM.
In the same order, the values of `C/C=C(/C)C(=O)OC[C@H]1C2=C(C[C@H]3[C@H]4C5=C(C(=O)C(C)=C(OC)C5=O)[C@H](OC(C)=O)[C@@H]([C@H](C#N)N13)N4C)C(=O)C(C)=C(OC)C2=O` are 0.12 µM and 0.3 µM.
For `C/C=C(/C)C(=O)OC[C@H]1c2c(c(OC(C)=O)c(C)c(OC)c2OC(C)=O)C[C@H]2[C@H]3C4=C(C[C@@H]([C@H](C#N)N12)N3C)C(=O)C(C)=C(OC)C4=O`, the results for the IC50 in the assay on HCT-116 and in the assay with QG-56 were 0.0019 µM and 0.0039 µM, respectively.
Consider `C/C=C(/C)C(=O)OC[C@H]1C2=C(C[C@H]3[C@H]4c5c(OC(C)=O)c(OC)c(C)c(OC(C)=O)c5[C@H](OC(C)=O)[C@@H]([C@H](C#N)N13)N4C)C(=O)C(C)=C(OC)C2=O`, for which the IC50 came out at 0.63 µM with HCT-116 and 1.6 µM in the assay with QG-56.
As to `C/C=C(/C)C(=O)OC[C@H]1C2=C(C[C@H]3[C@H]4c5c(O)c(OC)c(C)c(O)c5C(=O)[C@@H]([C@H](C#N)N13)N4C)C(=O)C(C)=C(OC)C2=O` [RENIERAMYCIN Q], the IC50 in the assay on HCT-116 was found to be 0.059 µM; in the assay on QG-56, 0.071 µM.
For `C/C=C(/C)C(=O)OC[C@H]1C2=C(C[C@H]3[C@H]4C5=C(C(=O)C(C)=C(OC)C5=O)[C@H](OC)[C@@H]([C@H](C#N)N13)N4C)C(=O)C(C)=C(OC)C2=O` [RENIERAMYCIN R], the IC50 with HCT-116 turned out to be 0.023 µM; with QG-56, 0.029 µM.
As to `C/C=C(/C)C(=O)OC[C@H]1C2=C(C[C@H]3[C@H]4C5=C(C[C@@H]([C@H](C#N)N13)N4C)C(=O)C(C)=C(OC)C5=O)C(=O)C(C)=C(O)C2=O` [RENIERAMYCIN S], the IC50 in the assay on HCT-116 was 0.015 µM; in the assay on QG-56, 0.026 µM.
